# Activity calls are given as the source filed them. The calls are words filed in the database; no cut-off is given here.
# Experiments:
# [1] = molecular target: T1, Adrenergic receptor alpha-2 (Rattus norvegicus, UniProt P22086+P19328+P22909); assay: Alpha-2 adrenergic receptor pA2 value against clonidine in vitro experiment in rat vas deferens; type: tissue-based
# T1 sequence (P22086 whole entry): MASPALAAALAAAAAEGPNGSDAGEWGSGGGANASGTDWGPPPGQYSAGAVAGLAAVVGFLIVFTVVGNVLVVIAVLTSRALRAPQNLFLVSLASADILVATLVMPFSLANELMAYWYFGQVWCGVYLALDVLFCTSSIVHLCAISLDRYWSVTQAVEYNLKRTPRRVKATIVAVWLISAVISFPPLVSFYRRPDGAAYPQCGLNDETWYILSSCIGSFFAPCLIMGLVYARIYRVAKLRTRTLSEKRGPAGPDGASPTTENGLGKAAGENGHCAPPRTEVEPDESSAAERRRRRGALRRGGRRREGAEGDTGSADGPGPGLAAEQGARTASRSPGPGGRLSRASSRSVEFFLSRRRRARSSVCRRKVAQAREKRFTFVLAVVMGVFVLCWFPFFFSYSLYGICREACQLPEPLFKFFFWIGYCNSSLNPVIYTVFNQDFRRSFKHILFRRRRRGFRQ
# T1 sequence (P19328 whole entry): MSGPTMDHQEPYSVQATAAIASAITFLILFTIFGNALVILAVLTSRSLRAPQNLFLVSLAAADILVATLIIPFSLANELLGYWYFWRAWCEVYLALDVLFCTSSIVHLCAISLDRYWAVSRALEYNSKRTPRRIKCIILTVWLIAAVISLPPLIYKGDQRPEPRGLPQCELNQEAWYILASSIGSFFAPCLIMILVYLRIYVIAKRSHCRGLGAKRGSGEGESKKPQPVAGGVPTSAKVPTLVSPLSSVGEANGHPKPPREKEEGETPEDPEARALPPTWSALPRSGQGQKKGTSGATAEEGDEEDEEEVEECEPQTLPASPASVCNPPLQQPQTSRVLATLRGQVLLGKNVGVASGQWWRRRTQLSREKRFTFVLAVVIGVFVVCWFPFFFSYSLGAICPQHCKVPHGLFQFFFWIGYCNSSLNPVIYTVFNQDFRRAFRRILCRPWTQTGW
# T1 sequence (P22909 whole entry): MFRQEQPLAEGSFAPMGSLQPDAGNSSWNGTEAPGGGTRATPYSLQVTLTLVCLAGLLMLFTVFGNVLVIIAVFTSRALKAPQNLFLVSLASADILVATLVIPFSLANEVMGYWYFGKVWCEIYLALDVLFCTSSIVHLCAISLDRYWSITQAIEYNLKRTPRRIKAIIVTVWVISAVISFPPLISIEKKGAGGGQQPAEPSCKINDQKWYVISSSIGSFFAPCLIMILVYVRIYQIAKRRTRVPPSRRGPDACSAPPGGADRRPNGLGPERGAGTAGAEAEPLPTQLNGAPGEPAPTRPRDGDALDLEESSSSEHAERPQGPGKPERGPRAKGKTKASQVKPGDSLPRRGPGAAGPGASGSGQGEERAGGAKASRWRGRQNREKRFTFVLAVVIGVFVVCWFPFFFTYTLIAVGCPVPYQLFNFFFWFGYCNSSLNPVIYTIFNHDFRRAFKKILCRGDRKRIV
# In short: (§1)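 pA2 was obtained by Arunlakshana–Schild analysis at postsynaptic α1 (anococcygeus) or presynaptic α2 (vas deferens) sites. Values are mean ± SEM of at least six experiments.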
# [2] = molecular target: T2, Adrenergic receptor alpha-1 (Rattus norvegicus) (UniProt P15823+P23944+P43140); assay: In vitro postsynaptic antagonist potency at alpha-1 adrenergic receptor in rat anococcygeus relative to compound 5 (RX781094); type: functional
# [3] = molecular target: T3, Adrenergic receptor alpha-1 (Rattus norvegicus, UniProt P15823+P23944+P43140); assay: Alpha-1 adrenergic receptor pA2 value against norepinephrine in vitro experiment in rat anococcygeus.; in short: as §1
# T3 sequence (P15823 whole entry): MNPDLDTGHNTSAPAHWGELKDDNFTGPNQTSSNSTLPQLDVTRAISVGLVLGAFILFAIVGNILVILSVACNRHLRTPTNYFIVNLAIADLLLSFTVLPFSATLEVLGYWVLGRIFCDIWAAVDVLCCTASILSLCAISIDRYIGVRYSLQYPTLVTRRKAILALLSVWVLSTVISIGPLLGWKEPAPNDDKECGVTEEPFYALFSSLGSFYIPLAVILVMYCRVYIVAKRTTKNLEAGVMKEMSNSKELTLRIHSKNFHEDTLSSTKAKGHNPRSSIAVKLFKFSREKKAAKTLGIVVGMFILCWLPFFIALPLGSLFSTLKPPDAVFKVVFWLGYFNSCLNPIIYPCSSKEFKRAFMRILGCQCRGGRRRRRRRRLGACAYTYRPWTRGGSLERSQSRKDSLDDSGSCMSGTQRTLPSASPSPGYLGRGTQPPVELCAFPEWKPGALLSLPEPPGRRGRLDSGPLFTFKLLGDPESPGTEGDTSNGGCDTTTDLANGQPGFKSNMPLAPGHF
# T3 sequence (P23944 whole entry): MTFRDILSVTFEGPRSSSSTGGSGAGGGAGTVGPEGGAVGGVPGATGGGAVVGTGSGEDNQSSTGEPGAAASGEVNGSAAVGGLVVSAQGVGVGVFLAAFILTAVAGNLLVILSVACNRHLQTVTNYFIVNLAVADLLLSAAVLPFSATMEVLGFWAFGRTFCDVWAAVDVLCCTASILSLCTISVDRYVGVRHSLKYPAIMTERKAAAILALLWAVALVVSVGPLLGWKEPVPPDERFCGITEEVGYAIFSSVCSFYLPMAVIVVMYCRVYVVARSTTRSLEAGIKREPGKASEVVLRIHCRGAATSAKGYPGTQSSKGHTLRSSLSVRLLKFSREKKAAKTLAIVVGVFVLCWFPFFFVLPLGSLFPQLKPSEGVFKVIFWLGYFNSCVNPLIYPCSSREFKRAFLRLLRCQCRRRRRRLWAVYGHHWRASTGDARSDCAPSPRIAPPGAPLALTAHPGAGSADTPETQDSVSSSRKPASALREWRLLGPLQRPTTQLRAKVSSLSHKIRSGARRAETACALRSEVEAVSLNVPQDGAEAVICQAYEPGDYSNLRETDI
# T3 sequence (P43140 whole entry): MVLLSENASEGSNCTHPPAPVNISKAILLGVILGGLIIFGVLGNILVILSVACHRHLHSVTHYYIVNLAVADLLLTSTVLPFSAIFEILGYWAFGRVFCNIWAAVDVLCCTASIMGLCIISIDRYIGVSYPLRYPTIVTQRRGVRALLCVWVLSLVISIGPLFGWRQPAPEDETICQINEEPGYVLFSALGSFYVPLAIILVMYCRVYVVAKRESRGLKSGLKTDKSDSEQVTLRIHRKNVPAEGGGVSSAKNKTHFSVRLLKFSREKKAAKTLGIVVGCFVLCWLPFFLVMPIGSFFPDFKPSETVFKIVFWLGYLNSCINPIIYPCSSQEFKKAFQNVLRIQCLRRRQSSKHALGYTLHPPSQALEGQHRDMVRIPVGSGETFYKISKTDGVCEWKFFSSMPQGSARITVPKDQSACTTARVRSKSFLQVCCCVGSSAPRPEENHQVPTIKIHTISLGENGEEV
# [4] = molecular target: T2, Adrenergic receptor alpha-1 (Rattus norvegicus); assay: In vitro postsynaptic agonist potency at alpha-1 adrenergic receptor in rat anococcygeus muscle relative to phenylephrine; IA means inactive.; type: functional, tissue-based
# In short: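 Rat anococcygeus muscle (male Sprague–Dawley rats, 200–250 g) suspended at 0.5 g initial tension in a 50-mL organ bath. […] Standard dose-response curves were run before and after the analogue's curve.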
# [5] = molecular target: T4, Adrenergic receptor alpha-2 (Rattus norvegicus) (UniProt P22086+P19328+P22909); assay: In vitro presynaptic antagonist potency at alpha-2 adrenergic receptor in rat or mouse vas deferens relative to compound 5 (RX781094); type: functional, tissue-based
# In short: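 Prostatic halves of rat vas deferens (male Sprague–Dawley rats, 200–250 g; Krebs, 30 °C, 95% O2/5% CO2; 3-ms, 40 V, 0.1 Hz field pulses) or mouse vas deferens (Mg-free Krebs, 30 °C; 3-ms pulses, 0.1 Hz, 100–140 V) were used, with isometric twitch recording. […] The concentration giving 50% reversal was compared with the RX781094 standard in the same tissue.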
# [6] = Ratio of pA2 value against alpha2 to alpha-1 adrenoceptor
# In short: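 α2/α1 selectivity was taken as the antilog of the difference between the pA2 values at α2- and α1-adrenoreceptors.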
# [7] = molecular target: T2, Adrenergic receptor alpha-1 (Rattus norvegicus); assay: Ratio of presynaptic antagonist potency to postsynaptic antagonist potency; type: functional
# [8] = molecular target: T4, Adrenergic receptor alpha-2 (Rattus norvegicus); assay: In vitro presynaptic agonist potency at alpha-2 adrenergic receptor in rat or mouse vas deferens relative to clonidine; IA means inactive; type: functional, tissue-based
# In short: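 Field-stimulated rat or mouse vas deferens (Krebs, 30 °C, 95% O2/5% CO2, 3-ms pulses at 0.1 Hz) with isometric twitch recording. […] Standard dose-response curves were run before and after the analogue's curve.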
# [9] = molecular target: T2, Adrenergic receptor alpha-1 (Rattus norvegicus); assay: In vitro postsynaptic antagonist potency at alpha-1-adrenoceptor in rat anococcygeus relative to compound 5 (RX781094); type: functional
# [10] = molecular target: T3, Adrenergic receptor alpha-1; assay: Alpha-1-adrenoceptor pA2 value against norepinephrine in vitro experiment in rat anococcygeus.; in short: as §1
# [11] = molecular target: T2, Adrenergic receptor alpha-1 (Rattus norvegicus); assay: In vitro postsynaptic agonist potency at alpha-1 adrenergic receptor in rat anococcygeus muscle relative to phenylephrine; type: functional, tissue-based
SMILES,pA2 [1],Antagonist potency [2],pA2 [3],Agonist potency [4],Antagonist potency [5],Selectivity [6],Selectivity [7],Agonist potency [8],Antagonist potency [9],pA2 [10],Agonist potency [11]
Cc1ccc2c(c1)OCC(C1=NCCN1)O2 (stereo unspecified),7.56,0.4,6.17,inactive,0.08,30,0.21,inactive,–,–,–
Cc1ccc2c(c1)OC(C1=NCCN1)CO2 (stereo unspecified),7.1,–,–,–,0.08,17,0.14,inactive,0.8,5.87,0.004

# Reference: ChEMBL document CHEMBL1122229, “alpha-adrenoreceptor reagents. 1. Synthesis of some 1,4-benzodioxans as selective presynaptic alpha 2-adrenoreceptor antagonists and potential antidepressants” (J Med Chem, 1983)
